Test results published in PMC2680181 (Journal of medicinal chemistry, 2009).
Each block holds one compound with its values, some of them ahead of it.

Key:
[1] = target: T1, MIF tautomerase activity (rhMIF) (Homo sapiens, UniProt P14174); assay: 4-HPP tautomerase assay; assay type: biochemical; details: for IC50 (µM) 4-HPP tautomerase assay: substrate 4-HPP, NA = measured, but not active; for maximal inhibition in 4-HPP tautomerase assay: max inhibition printed in place of IC50
T1 sequence (P14174 2-115 limits assumed): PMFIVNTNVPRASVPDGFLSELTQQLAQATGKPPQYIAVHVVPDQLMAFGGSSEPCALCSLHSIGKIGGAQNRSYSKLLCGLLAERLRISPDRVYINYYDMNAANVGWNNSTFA
In short: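 Recombinant human MIF (purified) was pre-incubated with test compound. 4-HPP was dissolved in 50 mM ammonium acetate, pH 6.0, equilibrated to room temperature and stored at 4 °C. At 25 °C, 4-HPP was added to a cuvette of 0.435 M boric acid, pH 6.2, plus the enzyme–compound mix. A305 increase was read over 30–90 s, in triplicate. Compounds spanned a 5000-fold concentration range.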

[2] = target: T2, human MIF binding to its receptor, CD74 (Homo sapiens, UniProt P14174); assay: MIF-CD74 binding assay; details: NA = measured, but not active
T2 sequence (P14174 2-115 limits assumed): T1 sequence (P14174 2-115 limits assumed)

[3] = target: T1, MIF tautomerase activity (rhMIF); assay: Michaelis-Menten analysis of MIF tautomerase with 4-HPP as substrate; assay type: biochemical; details: Lineweaver-Burk plots, Vmax unchanged
MIF tautomerase = details: covalent inhibitor; cited from earlier work

IC50 (µM) 4-HPP tautomerase assay [1]: inactive
Compound: COC(=O)C[C@H]1CC(c2ccc(O)cc2)=NO1 (racemic) [Compound 9, (S,R)-3-(4-hydroxyphenyl)-4,5-dihydro-5-isoxazole acetic acid methyl ester, reference compound]

IC50 (µM) MIF-CD74 binding assay [2]: inactive
Compound: O=c1oc2c(O)c(O)ccc2cc1-c1nc2ccccc2s1 [Compound 11]

IC50 (µM) MIF-CD74 binding assay [2]: very weak MIF-CD74 antagonists
Compound: O=C(O)c1cc(-n2cnnn2)ccc1O [Compound 15]

IC50 (µM) MIF-CD74 binding assay [2]: very weak MIF-CD74 antagonists
Compound: O=C(O)c1cc(-n2cnnc2)ccc1Cl [Compound 16]

IC50 (µM) 4-HPP tautomerase assay [1]: weak tautomerase inhibitors
Compound: CC(=O)Oc1ccc2nc(-c3cc4ccccc4o3)oc(=O)c2c1 [Compound 17]

IC50 (µM) 4-HPP tautomerase assay [1]: weak tautomerase inhibitors
Compound: Oc1c(C(Nc2cccc(F)c2)c2ccccn2)ccc2cccnc12 (stereo not drawn) [Compound 18]

mode of tautomerase inhibition [3]: competitive inhibition
Compound: O=C(c1cc2ccccc2o1)N1CCc2ccccc21 [Compound 23]

mode of tautomerase inhibition [3]: competitive inhibition
Compound: Cc1ccc2oc(=O)n(Cc3ccccc3)c2c1 [Compound 24]

maximal inhibition in 4-HPP tautomerase assay [1]: max 40%
IC50 (µM) 4-HPP tautomerase assay [1]: weak tautomerase inhibitors
Compound: Oc1ccc(/C=C/c2ccc3cccc(O)c3n2)cc1 [Compound 26]

IC50 (µM) MIF-CD74 binding assay [2]: inactive
Compound: CC(=O)Nc1cccc2ccc(-c3cnc4ccccc4c3)nc12 [Compound 28]

maximal inhibition in 4-HPP tautomerase assay [1]: max 38%
Compound: Oc1ccc2c(c1)oc1ccccc12 [Compound 29]

IC50 (µM) MIF-CD74 binding assay [2]: inactive
Compound: O=c1c2ccc(F)cc2sn1-c1ccc(Cl)cc1 [Compound 32]

maximal inhibition in 4-HPP tautomerase assay [1]: max 30%
Compound: O=C(O)c1cccc(-c2cc[nH]n2)c1 [Compound 33]

Compound: CC(=O)N=C1C=CC(=O)C=C1 [NAPQI, N-acetyl-p-benzoquinone]
tautomerase inhibitor potency (MIF tautomerase): 40 µM
